Legend:
[1] = target: Glutamate receptor ionotropic, NMDA 2B (Homo sapiens) (UniProt Q13224); assay: Displacement of [3H]ifenprodil from human GluN2B expressed in mouse L(tk-) cell membranes at 1 uM incubated for 120 mins by scintillation counting method relative to control
In short: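 Competition binding with [³H]ifenprodil on membranes of mouse fibroblast L(tk-) cells stably transfected with dexamethasone-inducible vectors for human GluN1a and human GluN2B; inhibition (%) of radioligand binding recorded at 1 μM test compound.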

[2] = Displacement of [3H]-(+)-MK-801 from NMDA PCP binding site in pig brain cortex membrane at 1 uM incubated for 120 mins by scintillation counting method relative to control; assay type: cell membranes
[3] = target: Sigma non-opioid intracellular receptor 1 (Cavia porcellus) (UniProt Q60492); assay: Displacement of [3H]-(+)pentazocine from sigma-1 receptor in guinea pig brain membranes after 120 mins by scintillation counting method relative to control; assay type: cell membranes; set-up: concentration or dose not given beside the values
Sequence of Sigma non-opioid intracellular receptor 1 (Cavia porcellus) (Q60492 whole entry): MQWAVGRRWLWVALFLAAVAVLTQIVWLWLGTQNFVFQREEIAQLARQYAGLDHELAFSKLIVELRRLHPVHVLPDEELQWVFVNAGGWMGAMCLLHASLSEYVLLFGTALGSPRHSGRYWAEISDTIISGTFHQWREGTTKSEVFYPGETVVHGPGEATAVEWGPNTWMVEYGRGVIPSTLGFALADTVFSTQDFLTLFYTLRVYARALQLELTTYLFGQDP

[4] = target: T1, Sigma intracellular receptor 2 (Rattus norvegicus) (UniProt Q5U3Y7); assay: Displacement of [3H]-Di-o-tolylguanidine from sigma-2 receptor in rat liver membranes after 120 mins by scintillation counting method relative to control; assay type: cell membranes; set-up: concentration or dose not given beside the values
T1 sequence (whole entry): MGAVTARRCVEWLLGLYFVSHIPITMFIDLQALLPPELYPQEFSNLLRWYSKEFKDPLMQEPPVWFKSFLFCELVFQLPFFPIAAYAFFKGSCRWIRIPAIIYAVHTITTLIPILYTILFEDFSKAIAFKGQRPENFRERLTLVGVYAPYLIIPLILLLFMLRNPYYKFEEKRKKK

[5] = target: T2, Sigma non-opioid intracellular receptor 1 (Cavia porcellus, UniProt Q60492); assay: Displacement of [3H]-(+)pentazocine from sigma-1 receptor in guinea pig brain membranes after 120 mins by scintillation counting method; assay type: cell membranes
T2 sequence (Q60492 whole entry): as the sequence (Q60492 whole entry) above

[6] = target: T3, Sigma intracellular receptor 2 (Rattus norvegicus, UniProt Q5U3Y7); assay: Displacement of [3H]-Di-o-tolylguanidine from sigma-2 receptor in rat liver membranes after 120 mins by scintillation counting method; assay type: cell membranes
T3 sequence (Q5U3Y7 whole entry): T1 sequence (whole entry)

[7] = target: Glutamate receptor ionotropic, NMDA 2B (Homo sapiens, UniProt Q05586+Q13224); assay: Displacement of [3H]ifenprodil from human GluN2B expressed in mouse L(tk-) cell membranes co-expressing GluN1a incubated for 120 mins by scintillation counting method
Sequence of Glutamate receptor ionotropic, NMDA 2B (Q13224 whole entry, one chain of several): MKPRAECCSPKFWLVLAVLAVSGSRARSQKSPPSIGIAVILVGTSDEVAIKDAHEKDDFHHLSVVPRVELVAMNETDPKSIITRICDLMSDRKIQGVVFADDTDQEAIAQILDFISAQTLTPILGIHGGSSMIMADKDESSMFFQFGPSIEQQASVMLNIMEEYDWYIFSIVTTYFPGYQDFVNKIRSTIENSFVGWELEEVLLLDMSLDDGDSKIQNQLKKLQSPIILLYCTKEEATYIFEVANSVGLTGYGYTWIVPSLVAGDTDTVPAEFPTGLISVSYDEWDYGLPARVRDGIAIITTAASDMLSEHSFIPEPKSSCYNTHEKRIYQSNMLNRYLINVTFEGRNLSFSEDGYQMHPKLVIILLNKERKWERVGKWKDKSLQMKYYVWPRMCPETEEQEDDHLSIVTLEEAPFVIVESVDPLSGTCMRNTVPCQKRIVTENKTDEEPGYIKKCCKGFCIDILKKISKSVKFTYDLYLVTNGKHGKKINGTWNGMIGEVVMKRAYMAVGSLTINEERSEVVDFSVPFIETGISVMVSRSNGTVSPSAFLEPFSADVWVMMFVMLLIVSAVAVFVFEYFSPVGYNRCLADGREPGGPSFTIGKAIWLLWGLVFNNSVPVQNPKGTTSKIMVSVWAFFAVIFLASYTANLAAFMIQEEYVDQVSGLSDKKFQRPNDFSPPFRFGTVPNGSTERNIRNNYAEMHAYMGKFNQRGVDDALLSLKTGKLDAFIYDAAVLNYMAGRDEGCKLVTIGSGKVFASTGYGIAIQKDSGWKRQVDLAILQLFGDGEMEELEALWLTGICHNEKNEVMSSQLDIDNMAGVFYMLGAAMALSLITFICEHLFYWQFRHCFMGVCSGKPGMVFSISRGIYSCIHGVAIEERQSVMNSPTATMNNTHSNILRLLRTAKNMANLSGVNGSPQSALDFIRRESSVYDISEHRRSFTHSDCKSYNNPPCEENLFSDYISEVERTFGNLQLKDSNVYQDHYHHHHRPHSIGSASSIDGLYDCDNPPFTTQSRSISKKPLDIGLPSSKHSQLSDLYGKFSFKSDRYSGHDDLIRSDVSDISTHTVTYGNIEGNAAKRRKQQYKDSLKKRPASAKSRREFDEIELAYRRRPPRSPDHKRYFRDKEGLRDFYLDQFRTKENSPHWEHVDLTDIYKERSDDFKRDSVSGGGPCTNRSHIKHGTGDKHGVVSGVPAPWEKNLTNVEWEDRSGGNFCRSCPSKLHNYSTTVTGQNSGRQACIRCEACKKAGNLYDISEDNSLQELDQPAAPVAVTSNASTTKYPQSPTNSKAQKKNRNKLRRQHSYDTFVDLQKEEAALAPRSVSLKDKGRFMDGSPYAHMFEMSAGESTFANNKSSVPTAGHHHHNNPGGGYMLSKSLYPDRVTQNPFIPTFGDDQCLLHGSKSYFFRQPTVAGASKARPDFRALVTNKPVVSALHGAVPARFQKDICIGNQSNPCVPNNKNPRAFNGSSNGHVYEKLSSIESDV

Cavia porcellus = species on record: Cavia porcellus; assay: Displacement of [3H]-(+)-MK-801 from NMDA PCP binding site in pig brain cortex membrane at 1 uM incubated for 150 mins by scintillation counting method relative to control; assay type: cell membranes
[8] = target: T2, Sigma non-opioid intracellular receptor 1; assay: Displacement of [3H]-(+)pentazocine from sigma-1 receptor in guinea pig brain membranes after 180 mins by scintillation counting method; assay type: cell membranes
[9] = target: T3, Sigma intracellular receptor 2; assay: Displacement of [3H]-Di-o-tolylguanidine from sigma-2 receptor in rat liver membranes after 180 mins by scintillation counting method; assay type: cell membranes

Sequence of Glutamate receptor ionotropic, NMDA 2B (Homo sapiens) (Q13224 27-1484 limits assumed): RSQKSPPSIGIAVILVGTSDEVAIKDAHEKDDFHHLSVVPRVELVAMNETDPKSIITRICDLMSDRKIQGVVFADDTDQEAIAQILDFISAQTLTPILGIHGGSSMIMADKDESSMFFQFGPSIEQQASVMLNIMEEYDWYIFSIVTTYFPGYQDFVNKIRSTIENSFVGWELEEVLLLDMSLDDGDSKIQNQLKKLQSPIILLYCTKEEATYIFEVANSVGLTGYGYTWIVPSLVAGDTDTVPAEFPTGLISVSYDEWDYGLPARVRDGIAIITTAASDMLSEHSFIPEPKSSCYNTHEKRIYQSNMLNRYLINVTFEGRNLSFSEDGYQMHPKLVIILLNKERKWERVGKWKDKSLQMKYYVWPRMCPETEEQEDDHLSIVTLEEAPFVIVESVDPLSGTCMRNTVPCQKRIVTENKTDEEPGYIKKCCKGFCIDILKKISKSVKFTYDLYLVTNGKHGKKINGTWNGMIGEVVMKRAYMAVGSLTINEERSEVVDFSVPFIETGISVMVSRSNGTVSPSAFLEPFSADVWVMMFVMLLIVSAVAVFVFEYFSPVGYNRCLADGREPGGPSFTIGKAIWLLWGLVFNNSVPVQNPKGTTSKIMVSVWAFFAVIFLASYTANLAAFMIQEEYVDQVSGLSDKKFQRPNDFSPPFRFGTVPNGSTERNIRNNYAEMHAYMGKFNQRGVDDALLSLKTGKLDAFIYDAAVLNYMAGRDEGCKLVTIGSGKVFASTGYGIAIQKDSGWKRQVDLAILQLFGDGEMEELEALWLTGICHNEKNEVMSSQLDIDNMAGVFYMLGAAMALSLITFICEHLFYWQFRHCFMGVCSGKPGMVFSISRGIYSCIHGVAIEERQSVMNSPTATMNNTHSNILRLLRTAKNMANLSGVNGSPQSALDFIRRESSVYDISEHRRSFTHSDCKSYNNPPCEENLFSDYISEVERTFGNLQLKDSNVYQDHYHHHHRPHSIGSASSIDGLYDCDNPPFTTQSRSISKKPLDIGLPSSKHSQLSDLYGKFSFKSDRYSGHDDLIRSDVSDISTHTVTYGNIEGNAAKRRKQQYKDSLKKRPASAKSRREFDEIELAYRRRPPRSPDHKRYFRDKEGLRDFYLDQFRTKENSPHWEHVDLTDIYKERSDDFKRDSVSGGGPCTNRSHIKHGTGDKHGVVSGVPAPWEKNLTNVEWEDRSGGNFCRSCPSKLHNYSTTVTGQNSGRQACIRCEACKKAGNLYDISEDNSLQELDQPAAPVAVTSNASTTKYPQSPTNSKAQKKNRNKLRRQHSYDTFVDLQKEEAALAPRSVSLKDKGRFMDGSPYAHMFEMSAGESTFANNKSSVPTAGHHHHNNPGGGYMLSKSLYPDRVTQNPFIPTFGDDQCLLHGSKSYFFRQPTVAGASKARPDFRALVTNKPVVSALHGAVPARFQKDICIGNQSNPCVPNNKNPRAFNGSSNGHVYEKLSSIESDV

Structure (SMILES) | inhibition [1] [%] | inhibition [2] [%] | inhibition [3] [%] | inhibition [4] [%] | Ki [5] [nM] | Ki [6] [nM] | Ki [7] [nM] | inhibition (Cavia porcellus) [%] | Ki [8] [nM] | Ki [9] [nM]
COc1ccc2c(c1)CCN(CCCCc1ccccc1OCCF)CC2O (centres undefined) | 19 | 0 |  |  | 715 | 593 |  |  |  | 
COc1ccc2c(c1)CCN(CCC#Cc1ccc(OCCF)cc1)CC2O (centres undefined) | 3 | 0 |  | 12 | 701 |  |  |  |  | 
Oc1ccc2c(c1)CCN(CCCCc1ccc(OCCF)cc1)CC2O (centres undefined) |  | 0 |  |  | 705 | 79 | 193 |  |  | 
COc1ccc2c(c1)CCN(CCC#Cc1nccs1)CC2O (centres undefined) | 0 | 0 | 0 | 0 |  |  |  |  |  | 
COc1ccc2c(c1)CCN(CCCCc1ccccc1)CC2O (centres undefined) |  |  |  |  |  |  |  | 25 | 211 | 96
COc1ccc2c(c1)CCN(CCCCc1cccs1)CC2O (centres undefined) | 20 | 0 |  |  | 340 | 562 |  |  |  | 
COc1ccc2c(c1)CCN(CCC#Cc1cccs1)CC2O (centres undefined) | 13 | 0 | 21 | 20 |  |  |  |  |  | 
COc1ccc2c(c1)CCN(CCCCc1cn(CCF)nn1)CC2O (centres undefined) | 0 | 0 | 28 | 0 |  |  |  |  |  | 
COc1ccc2c(c1)CCN(CCCCc1cccnc1)CC2O (centres undefined) | 0 | 0 |  |  | 274 | 397 |  |  |  | 
COc1ccc2c(c1)CCN(CCCC#Cc1ccccc1)CC2O (centres undefined) |  | 9 |  |  | 164 | 878 | 460 |  |  | 

The remaining lines, values ahead:

inhibition [1] [%] | inhibition [2] [%] | inhibition [3] [%] | inhibition [4] [%] | Ki [5] [nM] | Ki [6] [nM] | Ki [7] [nM] | inhibition (Cavia porcellus) [%] | Ki [8] [nM] | Ki [9] [nM] | Structure (SMILES)
4 | 4 | 31 | 22 |  |  |  |  |  |  | COc1ccc2c(c1)CCN(CCC#Cc1ccccc1OCCF)CC2O (centres undefined)
18 | 15 |  | 15 | 565 |  |  |  |  |  | COc1ccc2c(c1)CCN(CCC#Cc1ccccc1)CC2O (centres undefined)
1 | 0 | 5 | 9 |  |  |  |  |  |  | COc1ccc2c(c1)CCN(CCC#Cc1cccnc1)CC2O (centres undefined)
0 | 0 | 0 | 12 |  |  |  |  |  |  | OC1CN(CCC#Cc2ccc(OCCF)cc2)CCc2cc(OCc3ccccc3)ccc21 (centres undefined)
3 | 0 | 9 | 23 |  |  |  |  |  |  | COc1ccc2c(c1)CCN(CCC#Cc1cccc(OCCF)c1)CC2O (centres undefined)

From ChEMBL document CHEMBL4346734, “Modification of the 4-phenylbutyl side chain of potent 3-benzazepine-based GluN2B receptor antagonists” (Bioorg Med Chem, 2019)
